In ChEMBL document CHEMBL1146355, “Synthesis and cytotoxic evaluation of C-9 oxidized podophyllotoxin derivatives” (Bioorg Med Chem, 2007) one finds IC50 data, which are given here for 18 compounds.

Holding throughout (assay type): functional, cell-based
For experiment [1], the system named is HT-29. As to the kind of experiment: Cytotoxicity against human HT29 cells after 4 days. The conditions noted are these: HT-29, 96 h. The method in brief:
(§1)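 Cells seeded at 2 × 10⁴/well in MEM with 10% FCS containing the compound at different concentrations. Incubated 4 days at 37 °C under 10% CO₂ and 98% humidity. Drug-free control wells were counted daily to confirm exponential growth. Read-out was crystal violet staining, then inhibition estimated by comparison with controls.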

The test system of experiment [2] is P388. As to the kind of experiment: Cytotoxicity against mouse P388 cells after 4 days. The conditions noted are these: P388, 96 h. The method in brief: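 Murine leukaemia cells seeded at 1 × 10⁴/well in MEM with 10% FCS containing the compound at different concentrations. Incubated 4 days at 37 °C under 10% CO₂ and 98% humidity, with drug-free controls counted daily to confirm exponential growth. Inhibition judged by inverted microscopy against controls, with no staining.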

For experiment [3], the system named is A549. Briefly: Cytotoxicity against human A549 cells after 4 days. The conditions noted are these: A549, 96 h. The method in brief: as §1
Experiment [4] in a line: Cytotoxicity against human MEL28 cells after 4 days. The conditions noted are these: SK-MEL-28, 96 h. In a few lines: as §1

Usually IC50 stands for the concentration that gives 50% inhibition. High values mean a need for much substance, low ones inhibition by little substance.

Molecules are shown by their SMILES.

`COc1cc([C@H]2C3=C(Cc4cc5c(cc42)OCO5)C(O)OC3=O)cc(OC)c1OC` (stereo partly drawn): the IC50 in experiment [1], in experiment [2] and in experiment [3] was 1200 nM throughout.

For `COc1cc([C@@H]2c3cc4c(cc3C=C3C(=O)OC[C@H]32)OCO4)cc(OC)c1OC`, the IC50 in experiment [1], in experiment [4], in experiment [2] and in experiment [3] was over 20000 nM each time.

As for `COC(=O)[C@@H]1C(C#N)=Cc2cc3c(cc2[C@H]1c1cc(OC)c(OC)c(OC)c1)OCO3`, the IC50 in experiment [1], in experiment [4] and in experiment [3] was 2400 nM each time.

Consider `COC(=O)[C@@H]1C(C(=O)O)=Cc2cc3c(cc2[C@H]1c1cc(OC)c(OC)c(OC)c1)OCO3`, for which the IC50 in experiment [1], in experiment [4], in experiment [2] and in experiment [3] was over 20000 nM in each case.

Take `COC(=O)C1=Cc2cc3c(cc2[C@@H](c2cc(OC)c(OC)c(OC)c2)[C@@H]1C(=O)OC)OCO3`: the IC50 in experiment [1], in experiment [4], in experiment [2] and in experiment [3] was 5100 nM throughout.

For `COc1cc([C@@H]2c3cc4c(cc3C=C(C(=O)O)[C@H]2C(=O)O)OCO4)cc(OC)c1OC`, the IC50 in experiment [1], in experiment [4], in experiment [2] and in experiment [3] was over 20000 nM each time.

For the compound `COc1cc([C@@H]2c3cc4c(cc3C=C3C(=O)OC(=O)[C@H]32)OCO4)cc(OC)c1OC`, the 50% inhibitory concentration (IC50) in experiment [1], in experiment [4], in experiment [2] and in experiment [3] was 12000 nM in each case.

Consider `COC(=O)[C@@H]1C(C(=O)Nc2ccccc2)=Cc2cc3c(cc2[C@H]1c1cc(OC)c(OC)c(OC)c1)OCO3`, for which the IC50 in experiment [1], in experiment [2] and in experiment [3] was 1900 nM in each case.

As for `COC(=O)[C@@H]1C(C(=O)Nc2ccc(C)cc2)=Cc2cc3c(cc2[C@H]1c1cc(OC)c(OC)c(OC)c1)OCO3`, the IC50 in experiment [1], in experiment [4], in experiment [2] and in experiment [3] was 1900 nM in each case.

In the case of `COC(=O)[C@@H]1C(C(=O)OC(C)=O)=Cc2cc3c(cc2[C@H]1c1cc(OC)c(OC)c(OC)c1)OCO3`, the IC50 in experiment [1], in experiment [4], in experiment [2] and in experiment [3] was 10000 nM throughout.

As for `COc1cc(-c2c3c(cc4cc5c(cc24)OCO5)C(=O)N(CCO)C3=O)cc(OC)c1OC`, the IC50 in experiment [1], in experiment [2] and in experiment [3] was 2200 nM each time.

With `COC(=O)[C@@H]1C(C(=O)Nc2cc(OC)c(OC)c(OC)c2)=Cc2cc3c(cc2[C@H]1c1cc(OC)c(OC)c(OC)c1)OCO3`, the IC50 in experiment [1], in experiment [2] and in experiment [3] was 1700 nM in each case.

As to `CCCCCCNC(=O)c1cc2cc3c(cc2c(-c2cc(OC)c(OC)c(OC)c2)c1C(=O)NCCCCCC)OCO3`, the IC50 in experiment [1], in experiment [2] and in experiment [3] was 2000 nM throughout.

As for `CCCCCCNC(=O)C1=Cc2cc3c(cc2[C@@H](c2cc(OC)c(OC)c(OC)c2)[C@@H]1C(=O)OC)OCO3`, the IC50 in experiment [1], in experiment [2] and in experiment [3] was 1900 nM throughout.

Take `COc1cc([C@@H]2c3cc4c(cc3C=C(C=O)[C@H]2CO)OCO4)cc(OC)c1OC`: inhibition in experiment [4] was half-maximal at 250 nM (IC50).

In turn, `COC(=O)[C@@H]1C(/C=N/O)=Cc2cc3c(cc2[C@H]1c1cc(OC)c(OC)c(OC)c1)OCO3` yielded an IC50 in experiment [4] of 2300 nM.

As to `COc1cc([C@@H]2c3cc4c(cc3[C@H](O)[C@H]3COC(=O)[C@H]23)OCO4)cc(OC)c1OC` [PODOFILOX], the IC50 in experiment [1] was found to be 12 nM.

Regarding `COC(=O)[C@@H]1C(C=O)=Cc2cc3c(cc2[C@H]1c1cc(OC)c(OC)c(OC)c1)OCO3` [PODOPHYLLIC ALDEHYDE], half-maximal inhibition in experiment [4] (IC50) required 230 nM.
